Results on 32 compounds are retold here after ChEMBL document CHEMBL1131341, “Orally active antimalarial 3-substituted trioxanes: new synthetic methodology and biological evaluation” (J Med Chem, 1998).

For one assay, the system named is Plasmodium falciparum. Briefly: In vitro antimalarial activity in chloroquine-sensitive Plasmodium falciparum NF54. The class given is functional, organism-based. Summed up:
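IC50 (nM) was measured against cultured parasites in quadruplicate and derived from fitted dose-response curves with R² ≥0.989.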

In assay [1] the test system is Plasmodium berghei. Briefly: Effective in vivo dose ED50 against Plasmodium berghei N after subcutaneous dose at 1,3,10 or 30 mg/kg/day, n=5. The note with it: sc. It counts as functional. Summed up: (§1)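 Mice infected with chloroquine-sensitive P. berghei (N) were dosed daily for 4 days at 1, 3, 10 and 30 mg/kg, with five mice per dose regimen. The ED values were derived from these four dose levels.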

Assay [2] relates to Plasmodium berghei. Briefly: Effective in vivo dose ED90 against Plasmodium berghei N on oral administration. The class given is functional. Summed up: as §1
For assay [3], the system named is Plasmodium berghei. Briefly: Effective in vivo dose ED50 against Plasmodium berghei N after oral dose at 1,3,10 or 30 mg/kg/day, n=5. It counts as functional. Summed up: as §1

A value given as a limit tells only on which side of the number the result lay.

For the compound `CO[C@H]1O[C@]2(c3ccc(-c4ccccc4)cc3)CC[C@H]3CCCCC31OO2`, the concentration for half-maximal inhibition (IC50) (as a rule, the concentration at which inhibition is half-maximal) in the assay with Plasmodium falciparum came out at 68 nM.
In turn, `COc1ccc([C@@]23CC[C@H]4CCCCC4(OO2)C(OC)O3)cc1` (some centres not stated) yielded a half-maximal inhibitory concentration (IC50) with Plasmodium falciparum greater than 2500 nM.
Consider `CO[C@@H]1O[C@]2(c3ccco3)CC[C@H]3CCCCC31OO2`, for which the midpoint of inhibition in the assay on Plasmodium falciparum, the IC50, lay at 600 nM.
Turning to `CO[C@@H]1O[C@]2(c3ccc(CO)cc3)CC[C@H]3CCCCC31OO2`, 78 nM corresponded to half-maximal inhibition with Plasmodium falciparum (IC50).
For `CO[C@@H]1O[C@]2(c3cccc4ccccc34)CC[C@H]3CCCCC31OO2`, 170 nM corresponded to half-maximal inhibition in the assay with Plasmodium falciparum (IC50).
With `CO[C@H]1O[C@]2(c3ccc(CO)cc3)CC[C@H]3CCCCC31OO2`, the ED50 – broadly, the dose at which the effect has come halfway, by size or by number of responders – in the assay on Plasmodium berghei [1] came to 3.4 mg/kg; in the assay on Plasmodium berghei [3], 5.5 mg/kg. Further, the ED90 with Plasmodium berghei [2] was 12 µM/kg. For the same compound, half-maximal inhibition in the assay with Plasmodium falciparum (IC50) was put at 15 nM.
In turn, `CO[C@H]1O[C@]2(c3ccccc3)CC[C@H]3CCCCC31OO2` came in with an IC50 in the assay with Plasmodium falciparum of 38 nM.
Consider `CO[C@H]1O[C@]2(c3ccc(COCc4ccc(F)cc4)cc3)CC[C@H]3CCCCC31OO2`, for which the ED50 in the assay on Plasmodium berghei [1] amounted to 3.5 mg/kg; in the assay on Plasmodium berghei [3], 3.8 mg/kg. In addition, in the assay on Plasmodium berghei [2], the ED90 was determined as 6.8 µM/kg. Besides, the 50% inhibitory concentration (IC50) in the assay on Plasmodium falciparum came to 23 nM.
For the compound `CO[C@H]1O[C@]2(CCC(F)(F)F)CC[C@H]3CCCCC31OO2`, the 50% inhibitory concentration (IC50) in the assay with Plasmodium falciparum is 84 nM.
As to `CO[C@H]1O[C@]2(c3ccc(F)cc3)CC[C@H]3CCCCC31OO2`, the ED50 was determined as 6.8 mg/kg in the assay on Plasmodium berghei [1] and 10 mg/kg in the assay with Plasmodium berghei [3]. The same compound registered an ED90 with Plasmodium berghei [2] of 23 µM/kg. The same compound had a half-maximal inhibitory concentration (IC50) with Plasmodium falciparum of 30 nM.
For `CO[C@H]1O[C@]2(C)CC[C@H]3CCCCC31OO2`, half-maximal inhibition in the assay with Plasmodium falciparum (IC50) was put at 960 nM.
On the same count and under the same terms, the result for `CO[C@H]1O[C@]2(c3ccc(C(F)(F)F)cc3)CC[C@H]3CCCCC31OO2` reads 53 nM; that for `CO[C@@H]1O[C@]2(c3ccc(Cl)cc3)CC[C@H]3CCCCC31OO2`, 49 nM.
`CO[C@H]1O[C@]2(CF)CC[C@H]3CCCCC31OO2` displayed a concentration for half-maximal inhibition (IC50) with Plasmodium falciparum of 160 nM.
Consider `C[C@@H]1CC[C@H]2[C@@H](C)C(=O)O[C@@H]3O[C@@]4(C)CC[C@@H]1[C@]32OO4` [ARTEMISININ], for which the ED50 in the assay with Plasmodium berghei [1] came to 3 mg/kg; in the assay on Plasmodium berghei [3], 8.5 mg/kg. Moreover, 9.2 nM corresponded to half-maximal inhibition in the assay on Plasmodium falciparum (IC50).
In turn, `CO[C@@H]1O[C@]2(c3ccccc3)CC[C@H]3CCCCC31OO2` returned an IC50 in the assay on Plasmodium falciparum of 110 nM.
In the case of `CO[C@H]1O[C@]2(c3ccc(Cl)cc3)CC[C@H]3CCCCC31OO2`, in the assay on Plasmodium falciparum, 55 nM corresponded to half-maximal inhibition (IC50).
The same measure, in the same setting: the result for `CO[C@@H]1O[C@]2(c3ccc(COC(C)=O)cc3)CC[C@H]3CCCCC31OO2` reads 44 nM.
In the assay on Plasmodium falciparum, `CO[C@@H]1O[C@]2(c3ccc(COCc4ccc(F)cc4)cc3)CC[C@H]3CCCCC31OO2` gave an IC50 of 42 nM.
For `CCN(CC)CCCC(C)Nc1ccnc2cc(Cl)ccc12` (configuration not stated) [CHLOROQUINE], the median effective dose (ED50) turned out to be 1 mg/kg in the assay with Plasmodium berghei [1] and 1.2 mg/kg with Plasmodium berghei [3].
As to `CO[C@@H]1O[C@]2(c3ccc(-c4ccccc4)cc3)CC[C@H]3CCCCC31OO2`, the IC50 in the assay with Plasmodium falciparum stood at 76 nM.
On the same count and under the same terms, the result for `COCc1ccc([C@@]23CC[C@H]4CCCCC4(OO2)[C@@H](OC)O3)cc1` reads 51 nM; that for `CO[C@@H]1O[C@]2(c3ccc(F)cc3)CC[C@H]3CCCCC31OO2`, 65 nM; that for `CO[C@H]1O[C@]2(c3cccc4ccccc34)CC[C@H]3CCCCC31OO2`, 44 nM.
Turning to `COC(=O)OCc1ccc([C@@]23CC[C@H]4CCCCC4(OO2)[C@H](OC)O3)cc1`, half-maximal inhibition in the assay on Plasmodium falciparum (IC50) was put at 79 nM.
`CO[C@@H]1O[C@]2(c3ccc(F)cc3C)CC[C@H]3CCCC[C@@]31OO2` yielded a 50% inhibitory concentration (IC50) in the assay with Plasmodium falciparum of 99 nM.
As for `COCc1ccc([C@@]23CC[C@H]4CCCCC4(OO2)[C@H](OC)O3)cc1`, in the assay on Plasmodium falciparum, half-maximal inhibition (IC50) required 39 nM.
In the assay on Plasmodium falciparum, `CO[C@@H]1O[C@]2(CF)CC[C@H]3CCCCC31OO2` registered an IC50 of 320 nM.
`CO[C@@H]1O[C@]2(c3ccc(C(F)(F)F)cc3)CC[C@H]3CCCCC31OO2` showed an IC50 in the assay on Plasmodium falciparum of 39 nM. Compared with the last compound, the IC50 is about 8.2-fold lower.
Regarding `CO[C@@H]1O[C@@]2(c3ccccc3)OOC13CCCC[C@@H]3CC2C` (some centres not stated), half-maximal inhibition in the assay on Plasmodium falciparum (IC50) was put at 21 nM. This IC50 is about 1.9-fold lower than that of the compound before.
On to `CO[C@H]1O[C@]2(c3ccc(F)cc3C)CC[C@H]3CCCC[C@@]31OO2`, for which half-maximal inhibition with Plasmodium falciparum (IC50) was put at 34 nM.
For the compound `CO[C@H]1O[C@]2(c3ccc(COC(C)=O)cc3)CC[C@H]3CCCCC31OO2`, the ED50 is 2.8 mg/kg in the assay on Plasmodium berghei [1] and 14 mg/kg with Plasmodium berghei [3]. This compound also displayed an ED90 in the assay with Plasmodium berghei [2] of 22 µM/kg. The compound also registered an IC50 in the assay on Plasmodium falciparum of 20 nM.
